Test results published in article PMC4073659 (Journal of Natural Products, 2014).

How the values were obtained:
[1] = test system: delta toxin production (strain AH2759); assay: Quorum sensing inhibition observed by delta toxin immunoblot; assay type: cell-based, Staphylococcus aureus (MRSA); conditions: strain AH2759 in TSB; compounds 0.3–400 μM, AIP-2 2–500 nM; spent media
Outline: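 Spent media from the agr P3lux reporter cultures: TSB with 10 μg/mL chloramphenicol, 1:500 inoculum, 1% DMSO final, 37 °C with shaking at 250 rpm. Wells were pooled and 0.22 μm filtered, then run on 15% SDS-PAGE and transferred to PVDF (90 min, 160 mA). Blots were blocked overnight at 4 °C in milk/BSA TBST, then probed 1 h at rt with rabbit anti-delta toxin (1:2000) and HRP anti-rabbit (1:10 000).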

[2] = test system: agr quorum-sensing system (agr P3lux reporter strain AH2759); assay: agr P3lux reporter strain assay for quorum sensing inhibition; assay type: cell-based, Staphylococcus aureus (CA-MRSA strain LAC, USA300); conditions: Staphylococcus aureus, read-out: agr P3lux IC50, reporter strain AH2759; cell-density-normalized luminescence; ± standard error from four-parameter logistic fit

Structure (SMILES): O=C(O)c1cc(O)c2c(c1)C(=O)c1cc(O)c(O)c(O)c1C2=O [compound 1]
- suppression of delta toxin production (immunoblot) [1]: dose-dependent suppression

Structure (SMILES): O=C1c2cc(O)cc(O)c2C(=O)c2c(O)cc(CO)cc21 [compound 3, ω-hydroxyemodin]
- suppression of delta toxin production (immunoblot) [1]: dose-dependent suppression
- IC50 [2]: < 10 µM

Structure (SMILES): CC(=O)C(O)c1cc(O)c2c(c1)C(=O)c1cc(O)cc(O)c1C2=O (centres unmarked) [compound 4]
- suppression of delta toxin production (immunoblot) [1]: dose-dependent suppression

Structure (SMILES): C[C@H](O)Cc1cc(O)c2c(c1)C(=O)c1cc(O)cc(O)c1C2=O [compound 6, (+)-2′S-isorhodoptilometrin]
- IC50 [2]: < 10 µM
